According to ChEMBL document CHEMBL1158389, “Highly twisted adamantyl arotinoids: synthesis, antiproliferative effects and RXR transactivation profiles” (Eur J Med Chem, 2009):
Active and inactive are the calls of the source. No cut-off for these calls is given here.

Key:
[1] = molecular target: T1, Retinoic acid receptor alpha (Homo sapiens) (UniProt P10276); assay: Inhibition of transactivation activity of Gal4-LBD fused human RARalpha (156 to 454) transfected in atRA-stimulated african green monkey CV1 cells at 4 uM after 6 hrs by Dual-light chemiluminescent assay; assay type: cell-based; settings: CV-1
T1 sequence (whole entry): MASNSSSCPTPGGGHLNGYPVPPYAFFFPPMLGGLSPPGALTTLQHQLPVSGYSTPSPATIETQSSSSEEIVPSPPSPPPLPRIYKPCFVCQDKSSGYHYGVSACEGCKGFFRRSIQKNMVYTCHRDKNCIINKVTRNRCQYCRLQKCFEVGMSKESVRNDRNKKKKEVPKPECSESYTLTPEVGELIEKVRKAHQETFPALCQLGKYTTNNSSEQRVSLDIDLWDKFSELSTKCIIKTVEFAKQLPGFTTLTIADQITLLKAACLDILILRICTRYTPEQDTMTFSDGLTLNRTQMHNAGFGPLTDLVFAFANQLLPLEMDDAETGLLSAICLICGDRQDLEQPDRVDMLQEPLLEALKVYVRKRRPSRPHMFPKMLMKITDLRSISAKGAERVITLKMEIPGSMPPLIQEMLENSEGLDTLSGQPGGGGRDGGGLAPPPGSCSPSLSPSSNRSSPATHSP
In short: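 Gal4 DBD (1–147) was fused to hRARα (156–462) or hRARβ (169–448) LBD. CV-1 cells (20,000/well) were co-transfected with 10 ng Gal4-LBD, 100 ng UAS-luciferase and 25 ng β-gal vector. After 16 h the medium was replaced with medium containing 5% charcoal-treated FBS. Cells got atRA plus test compound at 10-, 40- or 200-fold excess (0.2, 0.8, 4 μM) for 6 h. Luciferase and β-galactosidase were read by chemiluminescence.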

[2] = test system: SK-OV-3; assay: Antiproliferative activity against human SKOV3 cells at 4 uM after 48 hrs by MTT assay; assay type: functional; settings: SK-OV-3, 48 h
In short: (§1)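 Epithelial cancer lines came from ATCC and were seeded the day before in complete medium: PC-3, SkOV3 and A549 at 3,000/well; MiaPaCa-2 and BxPC-3 at 4,000; T-47D and MDA-MB-468 at 5,000. Medium was switched to 0.5% FBS just before exposure to 4 μM. Read-out was MTT (4 h, 37 °C), SDS/HCl solubilisation, A595 minus cell-free blank. Growth inhibition was taken versus DMSO (≤0.1% v/v) controls, ≥2 experiments in triplicate.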

[3] = test system: PC-3; assay: Antiproliferative activity against human PC3 cells at 4 uM after 48 hrs by MTT assay; assay type: functional; settings: PC-3, 48 h; in short: as §1
[4] = molecular target: T2, Retinoic acid receptor beta (Homo sapiens) (UniProt P10826); assay: Transactivation of Gal4-LBD fused human RARbeta (169 to 448) transfected in african green monkey CV1 cells assessed as luciferase activity at 2 uM after 6 hrs by Dual-light chemiluminescent assay; assay type: cell-based; settings: CV-1
T2 sequence (whole entry): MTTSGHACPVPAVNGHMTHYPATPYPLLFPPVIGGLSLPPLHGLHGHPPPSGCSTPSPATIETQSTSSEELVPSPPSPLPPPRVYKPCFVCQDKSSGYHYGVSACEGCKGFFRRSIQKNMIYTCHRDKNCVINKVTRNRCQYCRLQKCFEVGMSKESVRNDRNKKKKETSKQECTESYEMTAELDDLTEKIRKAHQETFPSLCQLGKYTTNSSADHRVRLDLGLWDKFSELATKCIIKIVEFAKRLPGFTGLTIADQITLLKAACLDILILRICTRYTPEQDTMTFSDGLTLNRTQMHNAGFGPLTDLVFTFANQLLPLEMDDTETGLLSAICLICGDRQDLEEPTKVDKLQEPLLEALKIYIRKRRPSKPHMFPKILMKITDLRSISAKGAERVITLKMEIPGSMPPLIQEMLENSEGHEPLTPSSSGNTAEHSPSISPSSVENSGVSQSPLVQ
In short: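 Transfected CV-1 cells carried Gal4-LBD constructs: hRARα 156–462, hRARβ 169–448, hRARγ 178–454 or mRXRα 218–467. Transfection used 10 ng Gal4-LBD, 100 ng UAS-luciferase and 25 ng β-gal vector. After 16 h the medium was changed to 5% charcoal-treated FBS. Cells were stimulated with 2 μM analog for 6 h (RARα, RARβ, RXRα) or 20 h (RARγ). Reference agonists were 1 μM atRA (RARα) and 1 μM 9cRA (RXRα). Luciferase and β-galactosidase were read by chemiluminescence.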

[5] = test system: MIA PaCa-2; assay: Antiproliferative activity against human MIAPaCa2 cells at 4 uM after 48 hrs by MTT assay; assay type: functional; settings: MIA PaCa-2, 48 h; in short: as §1
[6] = molecular target: T3, Retinoic acid receptor gamma (Homo sapiens) (UniProt P13631); assay: Inhibition of transactivation activity of Gal4-LBD fused human RARgamma (178 to 454) transfected in atRA-stimulated african green monkey CV1 cells at 4 uM after 20 hrs by Dual-light chemiluminescent assay; settings: CV-1
T3 sequence (whole entry): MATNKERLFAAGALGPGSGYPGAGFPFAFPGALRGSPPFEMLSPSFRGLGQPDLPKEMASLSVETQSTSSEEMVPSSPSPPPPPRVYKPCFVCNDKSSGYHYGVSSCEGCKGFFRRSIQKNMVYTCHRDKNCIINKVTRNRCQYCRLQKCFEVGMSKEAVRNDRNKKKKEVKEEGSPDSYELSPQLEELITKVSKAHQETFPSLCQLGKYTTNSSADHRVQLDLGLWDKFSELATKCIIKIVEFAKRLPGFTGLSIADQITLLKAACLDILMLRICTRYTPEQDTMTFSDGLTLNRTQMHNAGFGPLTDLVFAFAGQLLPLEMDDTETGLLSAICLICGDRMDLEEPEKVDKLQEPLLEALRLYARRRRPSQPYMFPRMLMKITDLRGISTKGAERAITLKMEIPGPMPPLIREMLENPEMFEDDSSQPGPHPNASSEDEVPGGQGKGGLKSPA

[7] = test system: MDA-MB-468; assay: Antiproliferative activity against human MDA-MB-468 cells at 4 uM after 48 hrs by MTT assay; assay type: functional; settings: MDA-MB-468, 48 h; in short: as §1

SMILES	inhibition [1] [%]	inhibition at 4 µM [2] [%]	inhibition at 4 µM [3] [%]	Activity [4]	inhibition at 4 µM [5] [%]	Activity [6]	inhibition at 4 µM [7] [%]
COCCOCOc1cc(C)c(-c2ccc3cc(C(=O)O)ccc3c2Cl)cc1C12CC3CC(CC(C3)C1)C2	27	71.2	97.6	inactive	63.7	inactive	49.9
COCCOCOc1cc(C)c(-c2ccc(CC(=O)O)cc2Cl)cc1C12CC3CC(CC(C3)C1)C2	43.7	19.1	52.2	inactive	6.3	inactive	25.3
